A short description of data set [1]: Apparent permeability from apical to basolateral side in human Caco2 cells at 10 uM incubated for 1 hr by HPLC-MS/MS analysis. Type of data set: ADME, cell-based. The following applies: Caco-2. (Caco-2 cells form a polarised layer with tight junctions and transporters.)
Data set [2] in a line: Apparent permeability from basolateral to apical side in human Caco2 cells at 10 uM incubated for 1 hr by HPLC-MS/MS analysis. Type of data set: ADME, cell-based. To be noted: Caco-2.
Data set [3] is described as follows: Apparent permeability from basolateral to apical side in human Caco2 cells assessed as drug recovery at 10 uM incubated for 1 hr by HPLC-MS/MS analysis. To be noted: Caco-2, read-out: Drug recovery. In kind it is ADME, cell-based.
Data set [4] is described as follows: Apparent permeability from apical to basolateral side in human Caco2 cells assessed as drug recovery at 10 uM incubated for 1 hr by HPLC-MS/MS analysis. In kind it is ADME, cell-based. The following applies: Caco-2, read-out: Drug recovery.
For data set [5], the target named is CREB-binding protein (Homo sapiens) (UniProt Q92793). As to the kind of experiment: Binding affinity to human His6-tagged CREBBP (R1081 to G1197 residues) expressed in Escherichia coli BL21(DE3) cells at 200 uM incubated for 30 mins by SYPRO orange staining based fluorescence thermal shift assay. In a few lines: (§1)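 His6-tagged bromodomain constructs expressed in E. coli BL21(DE3) (grown at 25 °C to OD600 ~1.0, induced with 0.1 mM IPTG at 16 °C for 16 h). Purified by Ni affinity then gel filtration. Final 10 μM protein and 200 μM compound in 10 mM HEPES pH 7.5, 150 mM NaCl, DMSO ≤1%. SYPRO Orange 1:1000, 30 min on ice. Melt 30–75 °C at 0.3 °C/min. Triplicates. Tm from Boltzmann fit; ΔTm = Tm with minus without compound.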

Data set [6] addresses T1, Bromodomain-containing protein 4 (Homo sapiens, UniProt O60885). As to the kind of experiment: Binding affinity to human His6-tagged BRD4 bromodomain 1 (N44 to E168 residues) expressed in Escherichia coli BL21(DE3) cells by isothermal titration calorimetry. For orientation: ITC needs no label: the signal is the heat of the interaction.
Data set [7] has as its target T2, Bromodomain-containing protein 1 (Homo sapiens) (UniProt O95696).
T2 sequence (whole entry): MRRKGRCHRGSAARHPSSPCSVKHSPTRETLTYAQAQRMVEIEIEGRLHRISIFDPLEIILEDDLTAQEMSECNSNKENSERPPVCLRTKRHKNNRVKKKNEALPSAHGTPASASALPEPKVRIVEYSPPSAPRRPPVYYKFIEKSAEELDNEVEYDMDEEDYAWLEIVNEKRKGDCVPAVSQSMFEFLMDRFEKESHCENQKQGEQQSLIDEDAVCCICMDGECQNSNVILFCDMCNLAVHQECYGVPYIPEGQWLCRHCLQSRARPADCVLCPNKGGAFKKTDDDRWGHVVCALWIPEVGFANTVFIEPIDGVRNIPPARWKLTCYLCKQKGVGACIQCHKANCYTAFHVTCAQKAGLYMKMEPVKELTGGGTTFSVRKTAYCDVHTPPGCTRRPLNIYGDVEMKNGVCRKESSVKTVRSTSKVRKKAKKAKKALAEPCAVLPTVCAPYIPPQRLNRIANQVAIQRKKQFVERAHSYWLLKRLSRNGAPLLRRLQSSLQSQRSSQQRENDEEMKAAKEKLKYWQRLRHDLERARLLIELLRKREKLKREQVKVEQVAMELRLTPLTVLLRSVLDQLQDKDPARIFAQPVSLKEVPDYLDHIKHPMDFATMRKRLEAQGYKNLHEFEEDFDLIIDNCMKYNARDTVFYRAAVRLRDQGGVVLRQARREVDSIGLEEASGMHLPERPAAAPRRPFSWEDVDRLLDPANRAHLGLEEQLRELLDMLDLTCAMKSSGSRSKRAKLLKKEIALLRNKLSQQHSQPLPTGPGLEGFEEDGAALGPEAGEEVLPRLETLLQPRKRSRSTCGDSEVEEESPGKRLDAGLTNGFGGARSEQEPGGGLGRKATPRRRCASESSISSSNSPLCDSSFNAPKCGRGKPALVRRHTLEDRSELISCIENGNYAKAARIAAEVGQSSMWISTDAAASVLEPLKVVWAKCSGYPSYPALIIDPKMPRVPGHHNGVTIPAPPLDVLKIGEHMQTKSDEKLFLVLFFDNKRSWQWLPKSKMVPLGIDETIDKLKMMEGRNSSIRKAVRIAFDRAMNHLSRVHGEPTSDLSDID
Description: Binding affinity to human His6-tagged BRD1 (E556 to A688 residues) expressed in Escherichia coli BL21(DE3) cells at 200 uM incubated for 30 mins by SYPRO orange staining based fluorescence thermal shift assay. An outline of the steps:
as §1

Data set [8] has as its target Histone-lysine N-methyltransferase ASH1L (Homo sapiens) (UniProt Q9NR48). As to the kind of experiment: Binding affinity to human His6-tagged ASH1L (E2433 to E2564 residues) expressed in Escherichia coli BL21(DE3) cells at 200 uM incubated for 30 mins by SYPRO orange staining based fluorescence thermal shift assay. In a few lines: as §1
In data set [9] the target is Bromodomain-containing protein 2 (Homo sapiens) (UniProt P25440). Description: Binding affinity to human His6-tagged BRD2 bromodomain 1 (K77 to N194 residues) expressed in Escherichia coli BL21(DE3) cells at 200 uM incubated for 30 mins by SYPRO orange staining based fluorescence thermal shift assay. An outline of the steps: as §1
Data set [10] has as its target Histone acetyltransferase p300 (Homo sapiens) (UniProt Q09472). As to the kind of experiment: Binding affinity to human His6-tagged EP300 (A1040 to G1161 residues) expressed in Escherichia coli BL21(DE3) cells at 200 uM incubated for 30 mins by SYPRO orange staining based fluorescence thermal shift assay. In a few lines: as §1
Data set [11] deals with MV4-11. Description: Antiproliferative activity against human MV4-11 cells after 72 hrs by CCK8 assay. In kind it is functional, cell-based. The following applies: Homo sapiens, MV4-11, 72 h; read-out: IC50.
Data set [12] has as its target Transcription initiation factor TFIID subunit 1 (Homo sapiens) (UniProt P21675). Description: Binding affinity to human His6-tagged TAF1 bromodomain 1 (R1377 to D1503 residues) expressed in Escherichia coli BL21(DE3) cells at 200 uM incubated for 30 mins by SYPRO orange staining based fluorescence thermal shift assay. In a few lines:
as §1

In data set [13] the target is Bromodomain-containing protein 3 (Homo sapiens) (UniProt Q15059). As to the kind of experiment: Binding affinity to human His6-tagged BRD3 bromodomain 1 (P24 to E144 residues) expressed in Escherichia coli BL21(DE3) cells at 200 uM incubated for 30 mins by SYPRO orange staining based fluorescence thermal shift assay. In a few lines: as §1
Data set [14] has as its target T1, Bromodomain-containing protein 4.
The subject of data set [15] is MV4-11. As to the kind of experiment: Growth inhibition of human MV4-11 cells at 10 uM after 72 hrs by CCK8 assay. In kind it is functional. The following applies: MV4-11, 72 h, read-out: GI. In general terms: Formazan colour is commonly taken as a measure of viable cells.
For data set [16], the target named is Bromodomain testis-specific protein (Homo sapiens) (UniProt Q58F21). Description: Binding affinity to human His6-tagged BRDT bromodomain 1 (N21 to E137 residues) expressed in Escherichia coli BL21(DE3) cells at 200 uM incubated for 30 mins by SYPRO orange staining based fluorescence thermal shift assay. An outline of the steps: as §1
The target in data set [17] is Bromodomain adjacent to zinc finger domain protein 2B (Homo sapiens) (UniProt Q9UIF8). As to the kind of experiment: Binding affinity to human His6-tagged BAZ2B (S1858 to S1972 residues) expressed in Escherichia coli BL21(DE3) cells at 200 uM incubated for 30 mins by SYPRO orange staining based fluorescence thermal shift assay. In a few lines: as §1
The target of data set [18] is T1, Bromodomain-containing protein 4. As to the kind of experiment: Inhibition of human His6-tagged BRD4 bromodomain 1 (N44 to E168 residues) expressed in Escherichia coli BL21(DE3) cells using biotin-H4KAc4 as substrate incubated for 2 hrs by alphascreen assay.
The target in data set [19] is Histone acetyltransferase KAT2B (Homo sapiens) (UniProt Q92831). As to the kind of experiment: Binding affinity to human His6-tagged PCAF (G715 to D831 residues) expressed in Escherichia coli BL21(DE3) cells at 200 uM incubated for 30 mins by SYPRO orange staining based fluorescence thermal shift assay. An outline of the steps: as §1
Data set [20] addresses T3, Bromodomain-containing protein 9 (Homo sapiens) (UniProt Q9H8M2).
T3 sequence (whole entry): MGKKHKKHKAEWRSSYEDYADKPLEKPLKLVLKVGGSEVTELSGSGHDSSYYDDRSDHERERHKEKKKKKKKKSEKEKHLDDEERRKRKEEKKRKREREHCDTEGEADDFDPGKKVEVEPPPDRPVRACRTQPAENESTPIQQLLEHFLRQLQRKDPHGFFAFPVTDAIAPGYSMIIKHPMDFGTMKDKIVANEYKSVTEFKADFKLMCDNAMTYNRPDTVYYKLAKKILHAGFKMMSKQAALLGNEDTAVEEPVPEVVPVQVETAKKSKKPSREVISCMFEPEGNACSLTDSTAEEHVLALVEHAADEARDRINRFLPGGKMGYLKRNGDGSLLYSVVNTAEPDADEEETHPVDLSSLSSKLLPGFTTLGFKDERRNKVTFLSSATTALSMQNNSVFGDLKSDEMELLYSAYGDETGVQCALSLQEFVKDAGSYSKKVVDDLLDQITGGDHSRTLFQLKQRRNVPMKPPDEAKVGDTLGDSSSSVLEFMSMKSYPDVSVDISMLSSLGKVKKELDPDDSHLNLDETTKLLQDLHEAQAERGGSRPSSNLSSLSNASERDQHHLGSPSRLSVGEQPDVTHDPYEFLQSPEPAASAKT
As to the kind of experiment: Binding affinity to human His6-tagged BRD9 (L14 to Q134 residues) expressed in Escherichia coli BL21(DE3) cells at 200 uM incubated for 30 mins by SYPRO orange staining based fluorescence thermal shift assay. An outline of the steps:
as §1

Data set [21] is described as follows: Antiproliferative activity against human HL60 cells after 72 hrs by CCK8 assay. In kind it is functional, cell-based, HL-60. To be noted: Homo sapiens, HL-60, 72 h; read-out: IC50.
The subject of another data set is HT-29. Description: Antiproliferative activity against human HT-29 cells after 72 hrs by CCK8 assay. The following applies: Homo sapiens, HT-29, 72 h; read-out: IC50. Type of data set: functional, cell-based.

Chain of CREB-binding protein (Homo sapiens) (Q92793 2-2442 limits assumed): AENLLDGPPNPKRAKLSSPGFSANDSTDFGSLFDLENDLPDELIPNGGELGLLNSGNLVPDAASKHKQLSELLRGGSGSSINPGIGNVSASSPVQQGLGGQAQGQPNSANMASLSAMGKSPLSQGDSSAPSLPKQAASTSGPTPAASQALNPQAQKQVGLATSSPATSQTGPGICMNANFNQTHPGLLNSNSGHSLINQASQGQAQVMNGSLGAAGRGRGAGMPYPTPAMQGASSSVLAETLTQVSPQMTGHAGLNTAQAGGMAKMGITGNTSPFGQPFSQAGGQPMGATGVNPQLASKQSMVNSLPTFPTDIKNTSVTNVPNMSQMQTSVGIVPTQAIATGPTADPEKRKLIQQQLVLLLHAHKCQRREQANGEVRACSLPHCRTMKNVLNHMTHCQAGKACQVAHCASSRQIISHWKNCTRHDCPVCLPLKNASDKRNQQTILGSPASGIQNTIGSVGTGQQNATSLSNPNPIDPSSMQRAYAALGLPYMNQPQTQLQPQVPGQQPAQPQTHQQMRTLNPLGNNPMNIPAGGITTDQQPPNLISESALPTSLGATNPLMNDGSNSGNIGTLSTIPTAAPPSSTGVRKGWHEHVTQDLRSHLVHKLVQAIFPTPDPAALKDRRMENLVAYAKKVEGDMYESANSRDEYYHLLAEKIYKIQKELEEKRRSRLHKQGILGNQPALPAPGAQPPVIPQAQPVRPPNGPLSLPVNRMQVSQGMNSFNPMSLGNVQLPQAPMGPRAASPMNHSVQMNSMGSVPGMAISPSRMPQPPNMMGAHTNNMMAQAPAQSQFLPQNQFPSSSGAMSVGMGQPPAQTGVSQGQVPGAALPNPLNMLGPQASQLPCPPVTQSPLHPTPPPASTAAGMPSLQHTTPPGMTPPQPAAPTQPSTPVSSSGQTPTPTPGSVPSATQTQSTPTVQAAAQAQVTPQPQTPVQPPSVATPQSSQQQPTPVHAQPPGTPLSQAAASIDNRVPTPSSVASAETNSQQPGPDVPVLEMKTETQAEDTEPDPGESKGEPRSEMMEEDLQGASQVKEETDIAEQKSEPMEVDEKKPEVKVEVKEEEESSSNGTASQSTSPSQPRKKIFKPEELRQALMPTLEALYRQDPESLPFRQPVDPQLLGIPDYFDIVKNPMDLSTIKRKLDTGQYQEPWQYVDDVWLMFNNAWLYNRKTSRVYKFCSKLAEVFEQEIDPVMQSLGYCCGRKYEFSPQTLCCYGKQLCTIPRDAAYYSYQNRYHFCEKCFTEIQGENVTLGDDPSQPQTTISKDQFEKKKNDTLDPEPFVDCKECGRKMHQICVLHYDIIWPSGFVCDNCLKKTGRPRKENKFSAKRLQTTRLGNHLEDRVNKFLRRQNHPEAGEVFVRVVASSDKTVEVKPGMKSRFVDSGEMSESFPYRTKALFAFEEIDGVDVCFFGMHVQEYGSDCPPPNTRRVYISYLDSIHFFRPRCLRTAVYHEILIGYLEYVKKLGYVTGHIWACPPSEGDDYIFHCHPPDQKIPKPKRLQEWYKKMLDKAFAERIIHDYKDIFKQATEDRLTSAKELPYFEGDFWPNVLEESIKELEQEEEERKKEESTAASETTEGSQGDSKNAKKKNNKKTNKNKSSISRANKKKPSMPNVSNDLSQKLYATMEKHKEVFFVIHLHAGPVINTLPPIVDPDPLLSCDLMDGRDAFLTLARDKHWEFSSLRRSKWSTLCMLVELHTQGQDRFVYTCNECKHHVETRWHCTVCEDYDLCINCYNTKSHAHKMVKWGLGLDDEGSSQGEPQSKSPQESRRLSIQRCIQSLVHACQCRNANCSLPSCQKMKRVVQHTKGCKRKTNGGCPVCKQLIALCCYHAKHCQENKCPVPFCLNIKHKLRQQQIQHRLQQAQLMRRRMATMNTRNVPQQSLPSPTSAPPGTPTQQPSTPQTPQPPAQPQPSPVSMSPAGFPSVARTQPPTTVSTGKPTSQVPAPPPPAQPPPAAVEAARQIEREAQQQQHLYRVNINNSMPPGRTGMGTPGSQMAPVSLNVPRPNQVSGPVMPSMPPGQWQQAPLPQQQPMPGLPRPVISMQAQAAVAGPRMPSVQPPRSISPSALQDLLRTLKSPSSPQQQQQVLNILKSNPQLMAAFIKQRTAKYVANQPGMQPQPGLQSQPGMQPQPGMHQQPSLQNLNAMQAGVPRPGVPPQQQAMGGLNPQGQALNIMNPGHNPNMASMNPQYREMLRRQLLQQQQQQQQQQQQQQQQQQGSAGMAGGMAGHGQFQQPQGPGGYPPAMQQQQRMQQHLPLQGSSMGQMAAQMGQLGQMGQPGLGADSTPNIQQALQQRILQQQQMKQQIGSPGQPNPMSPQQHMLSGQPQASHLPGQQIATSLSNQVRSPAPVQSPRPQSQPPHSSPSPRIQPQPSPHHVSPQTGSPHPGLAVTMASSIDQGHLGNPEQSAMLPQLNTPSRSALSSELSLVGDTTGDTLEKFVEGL
Chain of Histone acetyltransferase KAT2B (Homo sapiens) (Q92831 whole entry, looked up, the tested form may be a part): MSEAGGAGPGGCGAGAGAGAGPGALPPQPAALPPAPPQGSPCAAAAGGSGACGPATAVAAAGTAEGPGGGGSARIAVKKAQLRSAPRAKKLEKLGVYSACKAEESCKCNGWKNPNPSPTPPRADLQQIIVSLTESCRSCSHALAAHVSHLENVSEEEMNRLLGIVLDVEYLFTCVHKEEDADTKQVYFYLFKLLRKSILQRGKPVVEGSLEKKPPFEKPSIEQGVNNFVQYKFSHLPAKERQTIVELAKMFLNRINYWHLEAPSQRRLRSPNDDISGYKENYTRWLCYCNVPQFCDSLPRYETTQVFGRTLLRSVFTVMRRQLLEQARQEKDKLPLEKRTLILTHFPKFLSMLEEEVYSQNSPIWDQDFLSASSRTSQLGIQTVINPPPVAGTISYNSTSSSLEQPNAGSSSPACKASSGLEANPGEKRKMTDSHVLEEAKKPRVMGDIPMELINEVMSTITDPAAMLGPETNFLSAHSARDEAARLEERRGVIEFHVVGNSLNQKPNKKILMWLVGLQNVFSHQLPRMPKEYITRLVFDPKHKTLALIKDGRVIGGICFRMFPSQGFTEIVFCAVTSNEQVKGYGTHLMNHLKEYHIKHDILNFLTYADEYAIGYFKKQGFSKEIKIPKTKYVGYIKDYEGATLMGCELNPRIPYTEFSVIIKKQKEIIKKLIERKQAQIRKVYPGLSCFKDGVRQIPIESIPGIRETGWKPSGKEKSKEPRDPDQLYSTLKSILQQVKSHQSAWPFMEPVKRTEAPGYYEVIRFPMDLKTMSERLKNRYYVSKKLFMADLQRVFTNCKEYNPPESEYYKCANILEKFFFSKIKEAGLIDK
Chain of Bromodomain-containing protein 2 (Homo sapiens) (P25440 whole entry, looked up, the tested form may be a part): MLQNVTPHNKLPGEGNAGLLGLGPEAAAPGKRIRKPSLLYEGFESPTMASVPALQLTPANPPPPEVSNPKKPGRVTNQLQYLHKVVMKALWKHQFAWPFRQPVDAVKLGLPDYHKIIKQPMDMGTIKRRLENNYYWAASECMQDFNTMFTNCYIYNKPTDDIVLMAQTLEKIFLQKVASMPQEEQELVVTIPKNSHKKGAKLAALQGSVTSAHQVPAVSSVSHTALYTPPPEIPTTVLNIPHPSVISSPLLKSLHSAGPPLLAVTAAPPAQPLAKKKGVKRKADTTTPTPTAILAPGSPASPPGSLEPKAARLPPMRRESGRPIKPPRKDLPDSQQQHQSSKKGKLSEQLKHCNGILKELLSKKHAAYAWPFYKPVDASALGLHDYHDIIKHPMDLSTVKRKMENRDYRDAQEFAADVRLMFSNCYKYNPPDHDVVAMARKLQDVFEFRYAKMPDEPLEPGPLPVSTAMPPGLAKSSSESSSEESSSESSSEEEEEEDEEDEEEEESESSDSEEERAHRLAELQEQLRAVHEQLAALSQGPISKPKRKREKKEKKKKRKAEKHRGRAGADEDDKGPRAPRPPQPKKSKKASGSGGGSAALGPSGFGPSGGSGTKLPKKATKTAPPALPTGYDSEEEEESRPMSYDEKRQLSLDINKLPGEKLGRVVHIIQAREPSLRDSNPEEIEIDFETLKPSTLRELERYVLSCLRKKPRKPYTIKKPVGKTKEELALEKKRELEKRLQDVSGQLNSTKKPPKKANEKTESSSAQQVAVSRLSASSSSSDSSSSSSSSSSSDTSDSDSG
Chain of Bromodomain-containing protein 3 (Homo sapiens) (Q15059 2-726 limits assumed): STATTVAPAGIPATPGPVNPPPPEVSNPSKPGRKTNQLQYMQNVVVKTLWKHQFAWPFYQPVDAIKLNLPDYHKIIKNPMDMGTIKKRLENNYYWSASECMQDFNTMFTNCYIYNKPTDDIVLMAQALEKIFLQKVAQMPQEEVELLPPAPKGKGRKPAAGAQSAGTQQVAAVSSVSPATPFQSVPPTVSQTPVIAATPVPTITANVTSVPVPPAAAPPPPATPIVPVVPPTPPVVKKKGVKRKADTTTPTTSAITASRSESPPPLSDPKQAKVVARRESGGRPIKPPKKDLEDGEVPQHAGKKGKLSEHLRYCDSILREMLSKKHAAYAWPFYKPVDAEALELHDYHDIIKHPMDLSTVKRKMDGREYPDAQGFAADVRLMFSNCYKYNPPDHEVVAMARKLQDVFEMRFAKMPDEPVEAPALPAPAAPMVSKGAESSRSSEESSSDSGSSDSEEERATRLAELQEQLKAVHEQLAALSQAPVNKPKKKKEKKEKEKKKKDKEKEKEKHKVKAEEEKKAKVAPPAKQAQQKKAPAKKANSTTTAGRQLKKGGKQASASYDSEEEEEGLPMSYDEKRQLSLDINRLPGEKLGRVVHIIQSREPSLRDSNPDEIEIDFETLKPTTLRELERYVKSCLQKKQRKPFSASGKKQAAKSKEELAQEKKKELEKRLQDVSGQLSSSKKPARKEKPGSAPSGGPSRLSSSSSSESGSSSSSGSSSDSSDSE

For the compound `C[C@H]1O[C@@H](O[C@H]2[C@@H](O)C[C@H](O[C@H]3[C@@H](O)C[C@H](O[C@H]4CC[C@@]5(C)[C@H](CC[C@@H]6[C@@H]5C[C@@H](O)[C@]5(C)[C@@H](C7=CC(=O)OC7)CC[C@]65O)C4)O[C@@H]3C)O[C@@H]2C)C[C@H](O)[C@@H]1O` [DIGOXIN], the Papp A→B (in general, the apparent permeability from the apical to the basolateral side of a cell layer) at 1 h, 10 µM in data set [1] was 1.6 ×10⁻⁶ cm/s. For the same compound, the Papp B→A – broadly, how fast a substance crosses the layer from the basolateral side – at 1 h, 10 µM in data set [2] was 17.7 ×10⁻⁶ cm/s. The recovery at 1 h, 10 µM was determined as 111% in [3] and 107% in [4].
In the case of `CCN1C(=O)c2cccc3c(NS(=O)(=O)c4ccc(F)cc4F)ccc1c23`, the ΔTm (commonly the change in melting temperature against a reference sample) in data set [5] was 2 °C; in [7], 1.6 °C; in data set [8] it was 2.9 °C; in data set [9], 5.5 °C; in [10], 4.5 °C; in data set [12] it was -1 °C. Also, the shift in melting temperature (ΔTm) in data set [13] was 7.8 °C; in data set [14], 9.5 °C; in data set [16], 6.6 °C; in data set [17], -5.7 °C; in data set [19], 3.6 °C; in data set [20] it was 3 °C. Further, in data set [6], the equilibrium dissociation constant (Kd) (in general, the concentration at which binding is half-saturated) came out at 0.275 µM. For the same compound, the half-maximal inhibitory concentration (IC50) (commonly the point on the concentration scale where inhibition reaches its midpoint) in the data set with MV4-11 [11] was determined as 4.19 µM; in data set [18], 0.12 µM. Besides, in the data set with MV4-11 [15], the inhibition of growth at 10 µM stood at 25%.
With `CCN1C(=O)c2cccc3c(NS(=O)(=O)C4CCCCC4)ccc1c23`, the ΔTm in data set [5] was 3.3 °C; in data set [7], -0.3 °C; in data set [8] it was -0.4 °C; in [9] it was 5.8 °C; in data set [10] it was 4.7 °C; in data set [12] it was -0.6 °C. Also, the shift in melting temperature (ΔTm) came to 7.8 °C in data set [13]; 10.1 °C in [14]; 5 °C in data set [16]; 0 °C in data set [17]; 2.3 °C in data set [19]; 2.8 °C in data set [20]. In [6], this compound registered a Kd of 0.255 µM. Moreover, the IC50 amounted to 2.85 µM in the data set with MV4-11 [11], 3.86 µM in data set [21], 8.1 µM in the data set with HT-29 and 0.21 µM in data set [18].

Source of the values: ChEMBL document CHEMBL3779865, “Discovery of Benzo[cd]indol-2(1H)-ones as Potent and Specific BET Bromodomain Inhibitors: Structure-Based Virtual Screening, Optimization, and Biological Evaluation” (J Med Chem, 2016).
